ChEMBL document CHEMBL1123105, “New bidentates as full inhibitors of enkephalin-degrading enzymes: synthesis and analgesic properties” (J Med Chem, 1985)
pIC50: −log10 of the molar value.

Target: not listed separately
Assay: Inhibitory activity against rat brain Dipeptidyl aminopeptidase using 10 nM of [3H]Leu-enkephalin as substrate
Summary of the method: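 Membrane-bound dipeptidylaminopeptidase purified from rat brain and aminopeptidase M purified from rabbit kidney were each preincubated 15 min at 25 °C with or without increasing inhibitor concentrations in 50 mM Tris-HCl, pH 7.4. […] The reaction was stopped with HCl after 30 min, and tritiated metabolites were separated on polystyrene beads. IC50 came from log probit analysis of five inhibitor concentrations; mean ± SEM.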

Row | pIC50 | Structure (SMILES)
1 | 3.63 | O=CN(O)C(Cc1ccccc1)C(=O)NCC(=O)O (stereo unspecified)
2 | 6.52 | O=CN(O)CC(Cc1ccccc1)C(=O)NCC(=O)O (stereo unspecified)
3 | 5.46 | O=C(O)CNC(=O)C(Cc1ccccc1)C(=O)NO (stereo unspecified)
4 | 8.68 | CC(NC(=O)C(CC(=O)NO)Cc1ccccc1)C(=O)O (stereo unspecified)
5 | 7.68 | O=C(O)CNC(=O)C(CC(=O)NO)Cc1ccccc1 (stereo unspecified)

Target: T1, Neprilysin (Rattus norvegicus, UniProt P07861)
T1 sequence (P07861 whole entry): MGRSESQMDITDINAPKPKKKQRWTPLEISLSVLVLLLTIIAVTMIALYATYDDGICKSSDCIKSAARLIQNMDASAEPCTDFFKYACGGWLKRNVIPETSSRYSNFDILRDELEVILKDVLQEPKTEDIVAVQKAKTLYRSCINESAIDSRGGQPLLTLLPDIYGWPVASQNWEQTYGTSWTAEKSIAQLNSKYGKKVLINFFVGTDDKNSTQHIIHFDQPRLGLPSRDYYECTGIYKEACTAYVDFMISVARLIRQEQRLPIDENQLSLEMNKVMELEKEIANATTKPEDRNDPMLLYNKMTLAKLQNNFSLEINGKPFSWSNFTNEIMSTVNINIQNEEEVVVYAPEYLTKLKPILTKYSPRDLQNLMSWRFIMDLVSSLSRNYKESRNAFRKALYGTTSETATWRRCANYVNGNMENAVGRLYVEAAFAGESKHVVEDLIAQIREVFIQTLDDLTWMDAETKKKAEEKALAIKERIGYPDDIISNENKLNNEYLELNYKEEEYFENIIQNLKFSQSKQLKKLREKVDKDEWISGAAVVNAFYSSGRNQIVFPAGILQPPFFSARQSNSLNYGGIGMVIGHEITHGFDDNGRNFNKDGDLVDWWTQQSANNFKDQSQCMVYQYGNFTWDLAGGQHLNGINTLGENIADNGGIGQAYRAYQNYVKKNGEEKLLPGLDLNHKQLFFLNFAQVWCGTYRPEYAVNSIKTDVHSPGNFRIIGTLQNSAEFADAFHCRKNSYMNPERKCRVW
Assay: In vitro inhibition of enkephalinase purified from […].
Summary of the method: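 Enkephalinase purified from kidney (0.9 ± 0.2 pmol/100 µL final) was preincubated 15 min at 25 °C with or without increasing inhibitor concentrations in 50 mM Tris-HCl, pH 7.4. Tritiated metabolites were separated on polystyrene beads. IC50 came from log probit analysis of five inhibitor concentrations; mean ± SEM of five independent experiments.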

Row | Structure (SMILES) | pIC50
6 | O=CN(O)CC(Cc1ccccc1)C(=O)NCC(=O)O (stereo unspecified) | 8.00
7 | O=C(CNC(=O)C(Cc1ccccc1)C(=O)NO)NCc1ccccc1 (stereo unspecified) | 6.12
8 | CC(C)CCNC(=O)CNC(=O)C(Cc1ccccc1)N(O)C=O (stereo unspecified) | 7.52
9 | O=CN(O)CC(Cc1ccccc1)C(=O)NCC(=O)NCc1ccccc1 (stereo unspecified) | 5.92
10 | O=C(O)CNC(=O)C(CNO)Cc1ccccc1 (stereo unspecified) | < 9.00
11 | CC(NC(=O)C(CC(=O)NO)Cc1ccccc1)C(=O)O (stereo unspecified) | 8.70
12 | COC(=O)CNC(=O)C(Cc1ccccc1)C(=O)NO (stereo unspecified) | 9.00
13 | COC(=O)CNC(=O)C(Cc1ccccc1)CN(O)C=O (stereo unspecified) | 6.46

Next, values leading:

Row | pIC50 | Structure (SMILES)
14 | 5.82 | O=CN(O)C(Cc1ccccc1)C(=O)NCC(=O)O (stereo unspecified)
15 | 6.07 | CC(C)CCNC(=O)CNC(=O)C(Cc1ccccc1)C(=O)NO (stereo unspecified)
16 | 6.15 | O=C(O)CNC(=O)C(Cc1ccccc1)C(=O)O (stereo unspecified)
17 | 6.10 | CC(C)CCNC(=O)CNC(=O)C(Cc1ccccc1)CN(O)C=O (stereo unspecified)
18 | 6.22 | CC(C)CCNC(=O)CNC(=O)C(CC(=O)NO)Cc1ccccc1 (stereo unspecified)
19 | 6.10 | O=C(O)CNC(=O)C(CC(=O)O)Cc1ccccc1 (stereo unspecified)

Target: T1, Neprilysin
Assay: 50% inhibitory activity against enkephalinase purified from rabbit kidney with [3H]D-Ala2-Leu-enkephalin (20 nM) as substrate.

Row | pIC50 | Structure (SMILES)
20 | 8.74 | C[C@H](NC(=O)[C@H](CC(=O)NO)Cc1ccccc1)C(=O)O
21 | 8.77 | C[C@H](NC(=O)[C@@H](CC(=O)NO)Cc1ccccc1)C(=O)O (racemic) [KELATORPHAN]
